pIC50: −log10 of the molar value. Blank lines part the entries; values can stand above or below the molecule they belong to. Calls of active or inactive are those of the source. The rule behind the calls is not given here.
Columns and labels:
[1] = target: T1, Proteinase-activated receptor 4 (Homo sapiens) (UniProt Q96RI0); assay: Antagonist activity at PAR4 in human platelet-rich plasma assessed as inhibition of PAR4 AP AYPGKF-NH2-induced platelet aggregation at 0.2 uM by photo-turbidimetry assay relative to control; format: functional
T1 sequence (whole entry): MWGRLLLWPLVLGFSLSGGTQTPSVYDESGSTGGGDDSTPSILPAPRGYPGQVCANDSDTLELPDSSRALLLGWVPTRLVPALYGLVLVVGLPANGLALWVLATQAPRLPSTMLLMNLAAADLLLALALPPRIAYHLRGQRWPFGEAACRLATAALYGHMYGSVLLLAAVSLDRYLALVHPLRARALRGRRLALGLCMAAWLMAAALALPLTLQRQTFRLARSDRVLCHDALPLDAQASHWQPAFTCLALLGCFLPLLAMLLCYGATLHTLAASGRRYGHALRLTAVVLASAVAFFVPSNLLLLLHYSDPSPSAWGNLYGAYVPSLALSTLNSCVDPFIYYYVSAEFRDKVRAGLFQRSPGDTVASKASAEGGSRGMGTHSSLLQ
Method in brief: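 Human PRP from donated blood, spun at 160×g for 15 min, then adjusted to 3×10⁸/mL with PPP (2000×g, 15 min). Compound or saline vehicle preincubated with PRP for 5 min at 37 °C. Aggregation induced by AYPGKF-NH₂; maximal aggregation measured by light transmittance for 5 min. Percent inhibition at a single point; IC50 from ≥5 concentrations by curve fitting.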

[2] = target: T2, Proteinase-activated receptor 4 (Homo sapiens, UniProt Q96RI0); assay: Antagonist activity at human PAR4 expressed in Ga15-HEK293 cells assessed as reduction in PAR4 AP AYPGKF-NH2-induced cytosolic calcium incubated for 24 hrs by FLIPR - calcium mobilization assay; format: functional, cell-based
T2 sequence (Q96RI0 whole entry): T1 sequence (whole entry)
Method in brief: (§1)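 HEK293/Gα15 cells stably expressing human PAR1, PAR2 or PAR4, seeded at 45,000 cells/well and grown for 24 h at 37 °C, 5% CO₂. Cells loaded with calcium dye for 60 min at 37 °C in the dark. Compounds diluted from DMSO in HBSS and preincubated in the dark at room temperature. Agonists: SFFLRR (PAR1), 2-furoyl-LIGRLO-NH₂ (PAR2), AYPGKF-NH₂ (PAR4). Fluorescence read on FLIPR; 10-point half-log curves; mean of ≥2 determinations.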

[3] = target: T3, Proteinase-activated receptor 1 (Homo sapiens, UniProt P25116); assay: Antagonist activity at human PAR1 expressed in Ga15-HEK293 cells assessed as reduction in PAR1 AP SFFLRR-NH2-induced cytosolic calcium incubated for 24 hrs by FLIPR - calcium mobilization assay; format: functional, cell-based; method in brief: as §1
T3 sequence (P25116 whole entry): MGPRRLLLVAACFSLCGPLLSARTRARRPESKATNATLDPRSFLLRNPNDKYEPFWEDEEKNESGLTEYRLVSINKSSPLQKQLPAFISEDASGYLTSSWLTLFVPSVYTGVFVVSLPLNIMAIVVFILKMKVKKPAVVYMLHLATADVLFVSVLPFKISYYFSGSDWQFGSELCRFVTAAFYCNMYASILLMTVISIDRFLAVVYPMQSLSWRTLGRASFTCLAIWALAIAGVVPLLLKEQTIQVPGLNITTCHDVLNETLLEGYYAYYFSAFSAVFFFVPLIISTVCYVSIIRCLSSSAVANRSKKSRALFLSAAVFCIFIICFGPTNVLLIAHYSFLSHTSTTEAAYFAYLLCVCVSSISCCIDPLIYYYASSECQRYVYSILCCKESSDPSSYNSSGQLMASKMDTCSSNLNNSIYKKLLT

[4] = target: T4, Proteinase-activated receptor 2 (Homo sapiens, UniProt P55085); assay: Antagonist activity at human PAR2 expressed in Ga15-HEK293 cells assessed as reduction in PAR2 AP 2-furoyl-LIGRLO-NH2-induced cytosolic calcium incubated for 24 hrs by FLIPR - calcium mobilization assay; format: functional, cell-based; method in brief: as §1
T4 sequence (P55085 whole entry): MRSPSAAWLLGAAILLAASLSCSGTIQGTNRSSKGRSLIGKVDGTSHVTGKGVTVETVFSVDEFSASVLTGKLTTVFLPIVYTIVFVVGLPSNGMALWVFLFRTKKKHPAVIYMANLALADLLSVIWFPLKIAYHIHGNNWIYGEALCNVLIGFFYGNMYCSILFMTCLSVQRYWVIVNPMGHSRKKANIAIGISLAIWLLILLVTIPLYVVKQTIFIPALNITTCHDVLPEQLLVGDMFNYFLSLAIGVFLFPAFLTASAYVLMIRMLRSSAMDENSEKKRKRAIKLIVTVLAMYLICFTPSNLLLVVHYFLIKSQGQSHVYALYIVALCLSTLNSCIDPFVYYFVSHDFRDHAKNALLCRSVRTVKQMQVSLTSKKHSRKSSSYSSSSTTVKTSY

[5] = Metabolic stability in human liver microsomes assessed as half life incubated for 60 mins by LC-MS/MS analysis; format: ADME, Microsome
[6] = Metabolic stability in human liver microsomes assessed as intrinsic clearance incubated for 60 mins by LC-MS/MS analysis; format: ADME, Microsome; conditions: 1 h
[7] = Metabolic stability in rat liver microsomes assessed as half life incubated for 60 mins by LC-MS/MS analysis; format: ADME, Microsome
Method in brief: (§2)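 Human, rat or mouse liver microsomes in potassium phosphate buffer at pH ~7.4, warmed to 37 °C with compound (DMSO stock diluted in acetonitrile). Reaction started with NADPH; no-NADPH negative controls. Aliquots taken at 0 and 60 min, quenched in ice-cold acetonitrile with internal standard, and parent measured by LC/MS/MS. t1/2 = 0.693/k from ln concentration vs time; CLint derived from t1/2. Triplicate; mean ± SD.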

[8] = Metabolic stability in rat liver microsomes assessed as intrinsic clearance incubated for 60 mins by LC-MS/MS analysis; format: ADME, Microsome; conditions: 1 h; method in brief: as §2
[9] = Metabolic stability in mouse liver microsomes assessed as half life incubated for 60 mins by LC-MS/MS analysis; format: ADME, Microsome; method in brief: as §2
[10] = Metabolic stability in mouse liver microsomes assessed as intrinsic clearance incubated for 60 mins by LC-MS/MS analysis; format: ADME, Microsome; conditions: 1 h; method in brief: as §2
[11] = Cytotoxicity against HEK293T cells assessed as cell viability at 1 uM incubated for 48 hrs by CCK-8 assay; format: cell-based, HEK-293T; conditions: human, read-out: Activity
Method in brief: (§3)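 HEK293 cells in exponential growth, 4000/well, left to adhere overnight, then exposed to three compound concentrations for 48 h. Equal-volume DMSO served as control. CCK-8 added for 2 h at 37 °C in the dark, absorbance read at 450 nm. Viability = OD sample/OD control × 100; mean ± SD, n=3.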

[12] = Cytotoxicity against HEK293T cells assessed as cell viability at 10 uM incubated for 48 hrs by CCK-8 assay; format: cell-based, HEK-293T; conditions: human, read-out: Activity; method in brief: as §3
[13] = Cytotoxicity against HEK293T cells assessed as cell viability at 20 uM incubated for 48 hrs by CCK-8 assay; format: cell-based, HEK-293T; conditions: human, read-out: Activity; method in brief: as §3
Platelet [14] = assay: Antiplatelet activity against AYPGKF-NH2-induced human platelet in platelet rich plasma assessed as inhibition of platelet aggregation at 10 uM by photo-turbidimetry method; format: functional, cell-based
Method in brief: (§4)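 Human PRP prepared as for the aggregation assay and adjusted to 3×10⁸/mL. Compound preincubated for 5 min at 37 °C, then aggregation triggered by AYPGKF, SFLLRN, collagen, ADP or U46619. Maximum percent inhibition taken from 5 min light-transmittance traces. Mean ± SD, n=3.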

Platelet [15] = assay: Antiplatelet activity against SFLLRN-NH2-induced human platelet in platelet rich plasma assessed as inhibition of platelet aggregation at 10 uM by photo-turbidimetry method; format: functional, cell-based; method in brief: as §4
Platelet [16] = assay: Antiplatelet activity against collagen-induced human platelet aggregation in platelet in platelet rich plasma assessed as inhibition of platelet aggregation at 10 uM by photo-turbidimetry method; format: functional, cell-based; method in brief: as §4
Platelet [17] = assay: Antiplatelet activity against ADP-induced human platelet aggregation in platelet in platelet rich plasma assessed as inhibition of platelet aggregation at 10 uM by photo-turbidimetry method; format: functional, cell-based; method in brief: as §4
Platelet [18] = assay: Antiplatelet activity against U46619-induced human platelet aggregation in platelet in platelet rich plasma assessed as inhibition of platelet aggregation at 10 uM by photo-turbidimetry method; format: functional, cell-based; method in brief: as §4

Structure (SMILES): Cc1cc(-c2cccc(Cl)c2Cl)c2ncn(C)c(=O)c2c1
inhibition [1]: 34.3%

Structure (SMILES): Cc1cc(-c2nc3c(Cl)cc(OCCNS(=O)(=O)c4ccccc4)cc3s2)c2ncn(C)c(=O)c2c1
inhibition [1]: 17.9%

Structure (SMILES): Cc1ccc(S(=O)(=O)NCCOc2cc(Cl)c3nc(-c4cc(C)cc5c(=O)n(C)cnc45)sc3c2)cc1
inhibition [1]: 30.5%

Structure (SMILES): Cc1cc(-c2nc3c(Cl)cc(OCCNC(=O)c4ccccc4)cc3s2)c2ncn(C)c(=O)c2c1
inhibition ([1]; filed as antagonist): 94.5%

Structure (SMILES): COc1ccccc1-c1cc(C)cc2c(=O)n(C)cnc12
inhibition [1]: 17.4%

Structure (SMILES): COc1cc(Cl)c2nc(-c3cc(C)cc4c(=O)n(C)cnc34)sc2c1
pIC50 [2]: 9.28
pIC50 [3]: < 5.50
pIC50 [4]: < 6.00
half-life [5]: 42.6 min
CLH [6]: 36.6 mL/min/g
half-life [7]: 31.9 min
CLH [8]: 78.1 mL/min/g
half-life [9]: 282 min
CLH [10]: 19.3 mL/min/g
viability at 48 h, 1 µM [11]: 91.3%
viability at 48 h, 10 µM [12]: 73.7%
viability at 48 h, 20 µM [13]: 59.3%
Activity (Platelet [14]): Active
Activity (Platelet [15]): inactive
Activity (Platelet [16]): inactive
Activity (Platelet [17]): inactive
Activity (Platelet [18]): inactive

Structure (SMILES): Cc1cc(-c2cccnc2)c2ncn(C)c(=O)c2c1
inhibition [1]: 1.8%

Structure (SMILES): CCCCc1cc(-c2nc3c(s2)CCCC3)c2ncn(C)c(=O)c2c1
inhibition [1]: 25.7%

Structure (SMILES): Cc1cc(-c2nc3c(s2)CCCC3)c2ncn(C)c(=O)c2c1
pIC50 [2]: 8.24
pIC50 [3]: < 5.50
pIC50 [4]: < 6.00

Structure (SMILES): COc1cc(F)c2nc(-c3cc(C)cc4c(=O)n(C)c(C)nc34)sc2c1
inhibition [1]: 20.1%

Structure (SMILES): Cc1cc(-c2cc3ccccc3o2)c2ncn(C)c(=O)c2c1
inhibition ([1]; filed as antagonist): 44.4%

More lines, now with the values ahead:

inhibition [1]: 33.2%
Structure (SMILES): Cc1cc(-c2nc3c(Cl)cc(OCCN)cc3s2)c2ncn(C)c(=O)c2c1

inhibition [1]: 25.6%
Structure (SMILES): COc1cc(Cl)c2nc(-c3cccc4c(=O)n(C)cnc34)sc2c1

inhibition ([1]; filed as antagonist): 45.3%
Structure (SMILES): COCn1cnc2c(-c3nc4c(Cl)cc(OC)cc4s3)cc(C)cc2c1=O

pIC50 [2]: 8.49
pIC50 [3]: < 5.50
pIC50 [4]: < 6.00
Structure (SMILES): COc1cc(F)c2nc(-c3cc(C)cc4c(=O)n(C)cnc34)sc2c1

inhibition [1]: 35.7%
Structure (SMILES): Cc1cc(-c2nc3c(Cl)cc4c(c3s2)OCCO4)c2ncn(C)c(=O)c2c1

inhibition [1]: 8.7%
Structure (SMILES): Cc1cc(-c2nc3c(Cl)cc(OCCNS(=O)(=O)c4ccc(F)cc4)cc3s2)c2ncn(C)c(=O)c2c1

inhibition [1]: 36.5%
Structure (SMILES): CCn1cnc2c(-c3nc4c(Cl)cc(OC)cc4s3)cc(C)cc2c1=O

inhibition [1]: 16%
Structure (SMILES): Cc1cc(-c2ccccc2F)c2ncn(C)c(=O)c2c1

inhibition [1]: 27.7%
Structure (SMILES): C#CCn1cnc2c(-c3nc4c(F)cc(OC)cc4s3)cc(C)cc2c1=O

inhibition [1]: 25.7%
Structure (SMILES): CCc1cc(-c2nc3c(s2)CCCC3)c2ncn(C)c(=O)c2c1

— ChEMBL document CHEMBL4842351, “Synthesis and evaluation of novel and potent protease activated receptor 4 (PAR4) antagonists based on a quinazolin-4(3H)-one scaffold” (Eur J Med Chem, 2021)
